Screening data: PubChem, several laboratories
Only some compounds are listed: those with a hit (about 1.8% of all), similar ones and a draw of the others.
PHOSPHO1 inh: inhibitors of human PHOSPHO1 phosphatase. AID 1565. inhibition, % at 13.3 µM. recombinant PHOSPHO1, absorbance phosphatase assay. hit rate 1.1% among 290,000. Q8TCT1; in the data active means inhibition above about 60%
TbMetRS inhib: blocks T. brucei methionyl-tRNA synthetase activity. inhibition, % at 11.9 µM. hit rate 0.4% among 360,000. purified T. brucei MetRS, ATP depletion, Kinase-Glo luminescence;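 active means inhibition above a per-plate cutoff of the control wells' mean inhibition plus 3 SD, cut at about 5.5% in these data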
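technique = Kinase-Glo luminescence, ATP depletion format | system = purified MetRS (methionyl-tRNA synthetase) enzyme from Trypanosoma brucei | timing = 15 min preincubation, 2 h reaction, all 25 °C | evaluation = percent inhibition versus plate control medians | dosing = single dose, 11.9 µM final nominal, 0.9% final DMSO | also added = substrates ATP, L-methionine and bulk Escherichia coli tRNA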
A3G deaminase: blocks human APOBEC3G single-stranded DNA deamination; hit rate 0.28% among 330,000; recombinant A3G, ssDNA deamination FAM/TAMRA fluorescence; inhibition, % at 20 µM; Q9HC16; AID 493012;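 active means inhibition of at least 40% at 20 µM, with no more than 30% in the related APOBEC3A deaminase screen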
A3A deaminase: human APOBEC3A DNA deaminase inhibition; recombinant A3A, FAM/TAMRA ssDNA deamination fluorescence; inhibition, % at 20 µM; hit rate 0.41% among 330,000; P31941;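 active means at least 40% inhibition at 20 µM here, with at most 30% in a related deaminase screen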
pCIP destab: compounds decreasing mouse p/CIP protein stability; F442A p/CIP-EGFP cells, EGFP fluorescence, 16 h; decrease of EGFP signal, % at 10 µM; Q05BA5; AID 1984; hit rate 0.01% among 290,000;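 active means EGFP signal decrease of at least 30% at 10 µM or well 3 SD below plate mean, unless failing retest; inactive means the rest, including hits failing retest or dose response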
Tb MetRS conf: confirmation of Trypanosoma brucei MetRS inhibitors | shares compounds with TbMetRS inhib | T. brucei MetRS enzyme, luminescence (ATP depletion) | inhibition, % at 11.9 µM | hit rate 93% among 1,400; in the data active means inhibition above about 7%
Jurkat cytotox: kills Jurkat cells in T. brucei MetRS counterscreen | hit rate 12% among 1,400 | AID 624413 | inhibition, % at 8.3 µM | shares compounds with TbMetRS inhib | Jurkat cells viability, ATP luminescence; in the data active means inhibition above about 15%
Tb MetRS inh FP: inhibits T. brucei methionyl tRNA synthetase in orthogonal FP test; shares compounds with TbMetRS inhib; purified T. brucei MetRS, fluorescence polarization; inhibition, % at 11.9 µM; hit rate 44% among 1,400; in the data active means inhibition above about 17%
Numbers stand for hits; i = inactive; nt = not tested or not shown.

SMILES	PHOSPHO1 inh	TbMetRS inhib	A3G deaminase	A3A deaminase	pCIP destab	Tb MetRS conf	Jurkat cytotox	Tb MetRS inh FP
Cc1ccc(-n2c(=O)c3c4c(sc3n3c(=S)[nH]nc23)CCC4)cc1	i	i	i	i	i	nt	nt	nt
NCC12CC3CC(C1)CC(c1ccc(Br)cc1)(C3)C2	i	i	i	i	i	nt	nt	nt
Cc1cc(NC(=O)C2C3C(=O)N(CCC(C)C)C(C(=O)NCc4ccccc4)C34C=CC2(C)O4)no1 (stereo not given)	i	i	i	i	i	nt	nt	nt
COc1ccc(Cc2nnc(NC(=O)Nc3ccccc3)s2)cc1OC	i	7.0	i	i	i	20.6	i	i
Cc1ccc(NC(=O)CN(C)C(=O)CCSc2ccc(F)cc2)cc1	nt	42.8	i	i	nt	80.4	i	60.1
O=C(CCNS(=O)(=O)c1cccc2nonc12)Nc1ccc(Cl)cc1	i	10.1	i	i	i	21.3	i	i
NC(=NCc1ccccc1)NN=Cc1ccnc2ccccc12	nt	7.1	nt	nt	nt	10	i	i
COc1ccc(N(CC(O)CN2CCOCC2)S(=O)(=O)c2ccccc2)cc1 (stereo not given)	i	i	i	i	i	nt	nt	nt
CC(OC(=O)Cc1n[nH]c(=O)c2ccccc12)C(=O)N(C)c1ccccc1 (stereo not given)	nt	i	nt	nt	nt	nt	nt	nt
O=C(O)c1cc(-c2ccc(/C=C3\NC(=O)N(c4ccc(Cl)cc4)C3=O)o2)ccc1Cl	i	i	i	i	i	nt	nt	nt
O=C(CNC(=O)c1cccc(OC(F)F)c1)Nc1ccc(Cl)cc1	nt	51	i	i	i	70	i	32
C=CCOc1c(Br)cc(C2NC(=O)NC(C)=C2C(C)=O)cc1OCC (stereo not given)	i	7.0	i	i	i	14.8	i	i
O=C(CSc1nc2c(c(=O)n1-c1ccc(F)cc1)SCC2)Nc1ccc2c(c1)OCO2	nt	i	i	i	nt	nt	nt	nt
COc1cccc(C2CC(c3cccc(NS(C)(=O)=O)c3)=NN2C(=O)c2ccccc2)c1OC (stereo not given)	i	i	i	i	i	nt	nt	nt
CC1=NN(c2ccc(F)cc2)C(=O)C1C(c1cccc(O)c1)c1c(C)[nH]n(-c2ccc(F)cc2)c1=O (stereo not given)	i	18.5	i	i	i	i	i	i
COC(=O)c1cccc(NC(=O)Cn2nnc3ccccc32)c1	i	14.0	i	i	i	26.7	i	i
COC(=O)c1cc(=O)nc2sc(-c3cccs3)nn12	i	i	i	i	i	nt	nt	nt
O=C(CSCC(=O)OCn1nnc2ccccc2c1=O)Nc1ccc(Cl)cc1	i	16.0	i	i	i	14.3	i	i
Cc1cccc(NC(=O)c2ccc(-n3cncn3)c([N+](=O)[O-])c2)c1	nt	20	i	i	nt	57	i	29
COc1ccc(-n2cnnc2SCC(=O)c2cc(C)n(Cc3cccs3)c2C)cc1	i	i	i	i	i	nt	nt	nt
Cc1cccc(NC(=O)CCNC(=O)c2ccc(Br)cc2)c1	i	30.7	i	i	i	55.5	i	69.9
CCc1ccccc1NC(=O)CNC(=O)c1ccc(-n2cncn2)c([N+](=O)[O-])c1	nt	18	i	i	nt	47	i	23
CN(C)c1nc(C(=O)O)nc(N2CCOCC2)n1	i	i	i	i	i	nt	nt	nt
C=CCOc1c(Br)cc(C2C3=C(CCCC3=O)N(C)C3=C2C(=O)CCC3)cc1OCC	i	9.5	i	i	i	15.7	i	i
NS(=O)(=O)c1ccc(CCNC(=O)CCCCCn2c(=S)[nH]c3ccc(Br)cc3c2=O)cc1	i	17.4	i	i	i	21.9	i	i
SMILES	PHOSPHO1 inh	TbMetRS inhib	A3G deaminase	A3A deaminase	pCIP destab	Tb MetRS conf	Jurkat cytotox	Tb MetRS inh FP
O=C(CCCNC(=O)c1ccc(Cl)cc1)Nc1ccc(Br)cc1	i	9.1	i	i	i	60.4	i	43.1
CS(=O)(=O)c1ccc(Cl)c(NC(=O)CCN2C(=O)NC3(CCCC3)C2=O)c1	nt	i	i	i	nt	nt	nt	nt
CCOC(=O)c1c(S(=O)(=O)N2CCCC(C)C2)c(C)n(C)c1C (stereo not given)	i	i	i	i	i	nt	nt	nt
Cc1csc(CNc2ncnc3ccc(-c4ccccc4Cl)cc23)c1	nt	6.0	i	i	nt	25	i	20
CC1SCC(=O)N(CC(=O)Nc2ccc3c(c2)OCCO3)C1=O (stereo not given)	i	i	i	i	i	nt	nt	nt
CCn1c(C)cc2c(c1=O)C(c1ccccc1)C(C(=O)OC)=C(N)O2 (stereo not given)	i	i	i	i	i	nt	nt	nt
Cc1cccc(NS(=O)(=O)c2c(C)[nH]c(C)c2C(=O)N2CCCC2)c1	i	26	i	i	i	55	i	20
S=C(NCCc1ccccc1)N1CCN(C(=S)NCCc2ccccc2)CC1	nt	i	i	i	nt	nt	nt	nt
CCOc1cc(/C=C/c2cccc[n+]2C)ccc1O	i	i	i	i	i	nt	nt	nt
O=c1c2cc(Br)ccc2[nH]c(=S)n1Cc1ccccc1	i	7.7	i	i	i	20.2	i	i
COc1ccc([N+](=O)[O-])cc1NS(=O)(=O)c1cccc(C(=O)NCCCN2CCCC2=O)c1	nt	i	i	i	nt	nt	nt	nt
CCCCC[C@@H]1CCCCC[C@@H](O)C[C@H](O)[C@H](O)/C=C/C(=O)O1	nt	i	nt	nt	nt	nt	nt	nt
O=[N+]([O-])c1ccccc1CSc1ccccn1	i	i	i	i	i	nt	nt	nt
N#Cc1nc(COc2ccc(Cl)cc2Cl)oc1N1CCOCC1	i	11	i	i	i	22	i	i
CCOc1cc(/C=C\[N+](=O)[O-])ccc1OCC(=O)Nc1ccccc1C	i	i	i	i	i	nt	nt	nt
Brc1ccc(-c2nnc3sc(CNCc4ccc5c(c4)OCO5)cn23)cc1	i	33	i	i	i	48	i	25
O=C(NCc1cc(Cl)cc(Cl)c1)c1ccc2sc([C@@H]3O[C@H](CO)[C@H](O)[C@H](O)[C@H]3O)nc2c1	nt	18	nt	nt	nt	51	i	27
CC1=C(SCc2ccccc2)C(=O)c2ccccc2C1=O	nt	i	nt	nt	nt	nt	nt	nt
COc1cc2c(cc1OC)CC(=O)N(C)CC2	i	i	i	i	i	nt	nt	nt
COc1ccc2[nH]c(=O)c(CN(C(C)=O)C3CCCCC3)cc2c1	i	9.6	i	i	i	15.1	i	i
Cc1ccc(OCCSc2nc3ccccc3n2CC(=O)O)cc1	i	i	i	i	i	nt	nt	nt
O=C(C[C@H]1C(=O)N(Cc2ccccc2)C[C@@H]1c1ccc(Br)cc1)Nc1ccc(Br)cc1	nt	77.4	nt	nt	nt	93.5	i	83.0
Cc1[nH]c2ccccc2c1C(=O)C(C)OC(=O)c1ccc(Cl)nc1 (stereo not given)	nt	i	i	i	nt	nt	nt	nt
O=C(CCNS(=O)(=O)c1ccc(Br)s1)Nc1ccc(Cl)cc1	i	78.1	i	i	i	85.1	i	69.0
Cc1ccccc1CS(=O)(=O)CCC(=O)NCCCN1CCN(c2ccccc2F)CC1	i	i	i	i	i	nt	nt	nt
